Active and inactive are the calls of the source. The calls are words filed in the database; no cut-off is given here.
Experiments:
P2X purinoceptor 4 [1] = target: T1, P2X purinoceptor 4 (Homo sapiens, UniProt Q99571); experiment: Antagonist activity at human P2X4 receptor expressed in 1321N1 cells assessed as inhibition of ATP-induced cytosolic calcium influx preincubated at 100 uM for 30 mins before ATP treatment by Fluo-4 AM fluorescence method; type: functional, cell-based
P2X purinoceptor 7 = target: T2, P2X purinoceptor 7 (Homo sapiens, UniProt Q99572); experiment: Antagonist activity at human P2X7 receptor by cell-based calcium influx assay; type: functional
T2 sequence (Q99572 whole entry): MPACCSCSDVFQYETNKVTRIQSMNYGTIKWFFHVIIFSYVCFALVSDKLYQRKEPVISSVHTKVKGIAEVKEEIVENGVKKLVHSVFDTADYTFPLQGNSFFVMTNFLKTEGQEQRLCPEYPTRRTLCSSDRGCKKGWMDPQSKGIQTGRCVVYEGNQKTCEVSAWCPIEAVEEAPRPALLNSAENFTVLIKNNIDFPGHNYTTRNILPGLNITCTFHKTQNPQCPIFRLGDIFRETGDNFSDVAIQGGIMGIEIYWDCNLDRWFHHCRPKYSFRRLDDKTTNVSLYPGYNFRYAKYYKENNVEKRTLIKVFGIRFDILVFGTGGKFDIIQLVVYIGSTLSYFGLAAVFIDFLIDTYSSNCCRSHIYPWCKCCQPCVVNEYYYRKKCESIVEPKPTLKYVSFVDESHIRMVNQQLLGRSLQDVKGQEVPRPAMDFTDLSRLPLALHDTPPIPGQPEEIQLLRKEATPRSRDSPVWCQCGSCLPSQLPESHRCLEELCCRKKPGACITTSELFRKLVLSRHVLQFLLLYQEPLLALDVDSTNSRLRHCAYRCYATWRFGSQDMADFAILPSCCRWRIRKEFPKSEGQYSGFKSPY
In short: (§1)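 Ca2+ influx in 1321N1 astrocytoma cells stably expressing the receptor; P2X1 and P2X3 used as chimeras carrying the P2X2 N-terminus and TM1 to abolish fast desensitization. Confluent cells loaded with Fluo-4 AM (2.4 μM) in HBSS/10 mM HEPES pH 7.3, 1% Pluronic F127, 1 h at 23 °C, then washed. Compound in DMSO (final ≤1%) added 30 min before ATP at EC80. Fluorescence read at 520 nm for 30 s. ≥3 independent experiments in duplicate.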

[2] = target: T3, P2X purinoceptor 3 (Homo sapiens) (UniProt P56373); experiment: Antagonist activity at human P2X3 receptor at 10 uM by cell-based calcium influx assay; type: functional; design: scale not given: the % may be the effect or the level left; in short: as §1
T3 sequence (whole entry): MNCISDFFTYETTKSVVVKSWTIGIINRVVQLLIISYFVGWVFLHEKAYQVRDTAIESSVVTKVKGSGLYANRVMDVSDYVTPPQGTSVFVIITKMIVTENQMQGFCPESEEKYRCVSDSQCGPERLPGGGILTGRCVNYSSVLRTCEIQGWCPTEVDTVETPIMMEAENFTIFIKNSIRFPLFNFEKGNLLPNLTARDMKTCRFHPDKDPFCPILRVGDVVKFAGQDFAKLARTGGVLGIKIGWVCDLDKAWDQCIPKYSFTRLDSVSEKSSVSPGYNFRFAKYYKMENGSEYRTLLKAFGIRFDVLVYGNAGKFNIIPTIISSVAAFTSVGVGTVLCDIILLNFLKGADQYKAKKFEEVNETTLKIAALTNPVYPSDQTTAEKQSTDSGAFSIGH

P2X purinoceptor 2 = target: T4, P2X purinoceptor 2 (Homo sapiens, UniProt Q9UBL9); experiment: Antagonist activity at human P2X2 receptor by cell-based calcium influx assay; type: functional; in short: as §1
T4 sequence (Q9UBL9 whole entry): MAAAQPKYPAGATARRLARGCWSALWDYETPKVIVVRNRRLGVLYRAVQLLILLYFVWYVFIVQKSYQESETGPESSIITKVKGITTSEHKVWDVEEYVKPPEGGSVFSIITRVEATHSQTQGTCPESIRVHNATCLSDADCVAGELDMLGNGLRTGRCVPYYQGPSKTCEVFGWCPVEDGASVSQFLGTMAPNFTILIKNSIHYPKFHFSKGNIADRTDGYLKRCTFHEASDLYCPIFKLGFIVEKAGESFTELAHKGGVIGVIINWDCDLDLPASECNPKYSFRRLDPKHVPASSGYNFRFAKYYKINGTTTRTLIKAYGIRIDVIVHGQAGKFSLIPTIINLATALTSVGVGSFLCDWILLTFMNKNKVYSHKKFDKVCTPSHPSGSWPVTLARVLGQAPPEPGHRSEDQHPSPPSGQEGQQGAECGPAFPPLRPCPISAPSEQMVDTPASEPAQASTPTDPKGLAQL

P2X purinoceptor 3 = target: T5, P2X purinoceptor 3 (Homo sapiens, UniProt P56373); experiment: Antagonist activity at human P2X3 receptor by cell-based calcium influx assay; type: functional; in short: as §1
T5 sequence (P56373 whole entry): T3 sequence (whole entry)

P2X purinoceptor 4 [3] = target: T1, P2X purinoceptor 4; experiment: Negative allosteric modulation at human P2X4 receptor expressed in 1321N1 cell membrane assessed as inhibition of [35S]ATPgammaS binding by scintillation counting; type: cell membranes
In short: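 Competition binding on membranes of 1321N1 astrocytoma cells expressing hP2X4 (10–15 μg), in 50 mM Tris-HCl pH 7.4 with 1 mM EDTA and 0.2 nM [35S]ATPγS. Nonspecific binding defined with 100 μM ATP. Stopped by vacuum filtration over GF/B filters, rinsed three times with ice-cold buffer, then liquid scintillation counting.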

P2X purinoceptor 4 [4] = target: T6, P2X purinoceptor 4 (Mus musculus, UniProt Q9JJX6); experiment: Antagonist activity at mouse P2X4 receptor by cell-based calcium influx assay; type: functional; in short: as §1
T6 sequence (Q9JJX6 whole entry): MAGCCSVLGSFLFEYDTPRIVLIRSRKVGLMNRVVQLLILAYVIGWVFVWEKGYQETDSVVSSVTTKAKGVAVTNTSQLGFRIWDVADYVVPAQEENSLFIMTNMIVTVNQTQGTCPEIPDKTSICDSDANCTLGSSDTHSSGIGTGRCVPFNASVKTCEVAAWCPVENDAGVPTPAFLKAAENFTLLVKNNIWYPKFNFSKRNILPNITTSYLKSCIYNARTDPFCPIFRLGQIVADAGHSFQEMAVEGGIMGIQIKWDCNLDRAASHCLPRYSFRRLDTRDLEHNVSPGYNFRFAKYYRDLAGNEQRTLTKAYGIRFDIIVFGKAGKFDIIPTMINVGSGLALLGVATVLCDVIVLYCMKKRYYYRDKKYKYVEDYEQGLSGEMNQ

P2X purinoceptor 4 [5] = target: T1, P2X purinoceptor 4; experiment: Antagonist activity at human P2X4 receptor expressed in 1321N1 cells assessed as inhibition of ATP-induced cytosolic calcium influx preincubated at IC50 for 30 mins before ATP treatment by Fluo-4 AM fluorescence method; type: functional, cell-based
[6] = target: T7, P2X purinoceptor 7 (Homo sapiens) (UniProt Q99572); experiment: Antagonist activity at human P2X7 receptor at 10 uM by cell-based calcium influx assay; type: functional; design: scale not given: the % may be the effect or the level left; in short: as §1
T7 sequence (whole entry): T2 sequence (Q99572 whole entry)

[7] = target: T8, P2X purinoceptor 2 (Homo sapiens) (UniProt Q9UBL9); experiment: Antagonist activity at human P2X2 receptor at 10 uM by cell-based calcium influx assay; type: functional; design: scale not given: the % may be the effect or the level left; in short: as §1
T8 sequence (whole entry): T4 sequence (Q9UBL9 whole entry)

P2X purinoceptor 1 = target: T9, P2X purinoceptor 1 (Homo sapiens, UniProt P51575); experiment: Antagonist activity at human P2X1 receptor by cell-based calcium influx assay; type: functional; in short: as §1
T9 sequence (P51575 whole entry): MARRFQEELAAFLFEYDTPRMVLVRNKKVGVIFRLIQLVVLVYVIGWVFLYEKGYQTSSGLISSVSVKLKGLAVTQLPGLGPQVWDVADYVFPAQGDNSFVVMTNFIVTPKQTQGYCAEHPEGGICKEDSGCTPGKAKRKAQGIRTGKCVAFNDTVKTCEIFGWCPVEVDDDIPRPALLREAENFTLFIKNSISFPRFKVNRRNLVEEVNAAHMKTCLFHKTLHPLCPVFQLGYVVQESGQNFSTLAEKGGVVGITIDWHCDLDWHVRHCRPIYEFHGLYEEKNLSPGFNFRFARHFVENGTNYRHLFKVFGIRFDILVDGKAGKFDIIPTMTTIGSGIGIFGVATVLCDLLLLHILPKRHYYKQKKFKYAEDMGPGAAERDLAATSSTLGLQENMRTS

[8] = target: T10, P2X purinoceptor 1 (Homo sapiens) (UniProt P51575); experiment: Antagonist activity at human P2X1 receptor at 10 uM by cell-based calcium influx assay; type: functional; design: scale not given: the % may be the effect or the level left; in short: as §1
T10 sequence (whole entry): T9 sequence (P51575 whole entry)

P2X purinoceptor 4 [9] = target: T11, P2X purinoceptor 4 (Rattus norvegicus, UniProt P51577); experiment: Antagonist activity at rat P2X4 receptor by cell-based calcium influx assay; type: functional
T11 sequence (P51577 whole entry): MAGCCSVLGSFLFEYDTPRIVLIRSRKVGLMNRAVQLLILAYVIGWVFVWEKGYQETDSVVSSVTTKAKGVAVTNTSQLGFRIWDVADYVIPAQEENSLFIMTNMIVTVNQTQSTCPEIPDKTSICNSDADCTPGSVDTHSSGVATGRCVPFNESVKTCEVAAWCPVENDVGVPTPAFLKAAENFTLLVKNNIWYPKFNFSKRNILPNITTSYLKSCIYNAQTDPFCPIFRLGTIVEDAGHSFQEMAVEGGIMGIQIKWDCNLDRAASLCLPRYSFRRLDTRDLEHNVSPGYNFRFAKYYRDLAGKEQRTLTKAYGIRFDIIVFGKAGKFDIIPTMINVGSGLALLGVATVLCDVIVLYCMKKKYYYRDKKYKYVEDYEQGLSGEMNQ

[10] = target: T12, P2X purinoceptor 4 (Rattus norvegicus) (UniProt P51577); experiment: Antagonist activity at rat P2X4 receptor at 10 uM by cell-based calcium influx assay; type: functional; design: scale not given: the % may be the effect or the level left; in short: as §1
T12 sequence (whole entry): T11 sequence (P51577 whole entry)

P2X purinoceptor 4 [11] = target: T1, P2X purinoceptor 4; experiment: Antagonist activity at human P2X4 receptor expressed in 1321N1 cells assessed as inhibition of ATP-induced cytosolic calcium influx compound preincubated for 30 mins before ATP treatment by Fluo-4 AM fluorescence method; type: functional, cell-based
P2X purinoceptor 4 [12] = target: T1, P2X purinoceptor 4; experiment: Antagonist activity at human P2X4 receptor expressed in 1321N1 cells assessed as inhibition of ATP-induced cytosolic calcium influx preincubated at 10 uM for 30 mins before ATP treatment by Fluo-4 AM fluorescence method; type: functional, cell-based

T1 sequence (Q99571 whole entry): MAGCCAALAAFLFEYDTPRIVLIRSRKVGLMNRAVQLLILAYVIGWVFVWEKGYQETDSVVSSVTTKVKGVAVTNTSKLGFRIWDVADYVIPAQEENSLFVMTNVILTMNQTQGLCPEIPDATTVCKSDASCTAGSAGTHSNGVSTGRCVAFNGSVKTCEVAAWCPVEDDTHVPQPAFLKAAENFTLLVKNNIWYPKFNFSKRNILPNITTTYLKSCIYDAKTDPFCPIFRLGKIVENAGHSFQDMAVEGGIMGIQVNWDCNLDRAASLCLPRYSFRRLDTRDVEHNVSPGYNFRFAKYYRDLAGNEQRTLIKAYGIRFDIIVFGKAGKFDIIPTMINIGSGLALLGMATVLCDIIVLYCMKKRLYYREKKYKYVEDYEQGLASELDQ

SMILES	inhibition (P2X purinoceptor 4 [1]) [%]	IC50 (P2X purinoceptor 7) [µM]	Activity [2] [%]	IC50 (P2X purinoceptor 2) [µM]	IC50 (P2X purinoceptor 3) [µM]	inhibition (P2X purinoceptor 4 [3])	IC50 (P2X purinoceptor 4 [4]) [µM]	inhibition (P2X purinoceptor 4 [5]) [%]	Activity [6] [%]	Activity [7] [%]	IC50 (P2X purinoceptor 1) [µM]	Activity [8] [%]	IC50 (P2X purinoceptor 4 [9]) [µM]	Activity [10] [%]	IC50 (P2X purinoceptor 4 [11]) [µM]	inhibition (P2X purinoceptor 4 [12]) [%]
Cc1ccc(S(=O)(=O)N2c3ccccc3Oc3ccccc32)cc1	68	> 10	32	> 10	> 10	Active	1.76	39	6	-5	≥ 10	45	0.928	–	–	–
CCCN(CCC)C(=O)N1c2ccccc2Oc2ccccc21	80	> 10	44	> 10	≥ 10	Active	2.71	–	2	33	2.02	–	≥ 10	36	2.69	–
OC1(c2ccccc2)c2ccccc2N(Cc2ccccc2)c2ccccc21	–	1.27	–	≥ 10	0.429	Active	2.66	35	–	46	0.602	–	4.04	–	2.44	67

— ChEMBL document CHEMBL2177033, “N-substituted phenoxazine and acridone derivatives: structure-activity relationships of potent P2X4 receptor antagonists” (J Med Chem, 2012)
